Experimental findings from ChEMBL document CHEMBL4043263, “Identification of selective 8-(piperidin-4-yloxy)quinoline sulfone and sulfonamide histamine H1 receptor antagonists for use in allergic rhinitis” (Bioorg Med Chem Lett, 2017) are described below.

Bounds are passed on as bounds.

Data set [1] in a line: Dissociation constant, pKa of the compound. It counts as physicochemical.
Data set [2] is described as follows: Ratio of drug level in brain to blood in CD Sprague-Dawley rat at 1 mg/kg, iv administered via bolus dose after 5 mins by LC-MS/MS analysis. The format is ADME, organism-based. As to conditions: brain and blood; call rule not given here. The procedure, abridged: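 Rats received a single intravenous bolus at 1 mg/kg. Brain and blood samples were taken 5 min after dosing. Brain concentration was expressed as ng/g tissue, and the brain:blood concentration ratio was calculated.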

A short description of data set [3]: Drug level in CD Sprague-Dawley rat brain at 1 mg/kg, iv administered via bolus dose measured after 5 mins by LC-MS/MS analysis. The format is ADME, organism-based. As to conditions: read-out: Drug uptake. The method, boiled down: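 Rats given a 1 mg/kg intravenous bolus; brain and blood sampled 5 min later. Reported as mean brain concentration (ng/g tissue) and brain:blood ratio.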

Data set [4] can be described thus: Drug excretion in Beagle dog urine at 1 mg/kg, iv administered via bolus dose by LC-MS/MS analysis.
A short description of data set [5]: Blood clearance in Beagle dog at 0.5 mg/kg, iv administered via bolus dose or 1 mg/kg, po administered via gavage by LC-MS/MS analysis. The format is ADME, organism-based, Canis lupus familiaris.
The nature of data set [6]: Drug excretion in Beagle dog urine at 1 mg/kg, po administered via gavage by LC-MS/MS analysis. The format is ADME, organism-based, Canis lupus familiaris. To be noted: read-out: Drug excretion. The method, boiled down:
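Parent compound measured in urine of dogs after intravenous (1 mg/kg) or oral dosing; expressed as % of dose.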

Data set [7] in a line: Drug metabolism in human hepatocytes assessed as M11 formation by mass spectrometric analysis. It counts as ADME, cell-based, Hepatocyte.
A short description of data set [8]: Drug level in CD Sprague-Dawley rat brain at 300 mg/kg, po measured after 30 mins by LC-MS/MS analysis. The format is ADME, organism-based. To be noted: read-out: Drug uptake. The procedure, abridged:
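Rats given a single 300 mg/kg oral dose; brain and blood sampled 30 min later. Reported as brain concentration (ng/g) and brain:blood ratio.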

Data set [9] relates to Liver. Description: Drug metabolism in dog liver microsomes. The format is ADME, Canis lupus familiaris, microsome. The procedure, abridged: (§1)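 Intrinsic clearance measured in vitro with liver microsomes from mouse, rat, dog and human; expressed as mL/min/g tissue.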
Data set [10] deals with Liver. Description: Drug metabolism in mouse liver microsomes. It counts as ADME, microsome. The procedure, abridged:
as §1

Data set [11] can be described thus: Blood clearance in CD Sprague-Dawley rat at 1 mg/kg, iv or 3 mg/kg, po by LC-MS/MS analysis. The format is ADME, organism-based. The procedure, abridged: (§2)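 CD rats dosed intravenously at 1 mg/kg (n=4) or orally at 3 mg/kg (n=3) as a solution in H2O–PEG200–DMSO (50:45:5). Blood clearance reported as mean and as % of liver blood flow; half-life taken from intravenous data.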

Data set [12] is described as follows: AUC (0 to last) in CD Sprague-Dawley rat at 3 mg/kg, po by LC-MS/MS analysis.
Data set [13] can be described thus: Drug metabolism in human hepatocytes assessed as M15 formation by mass spectrometric analysis. The format is ADME, cell-based, Hepatocyte.
Data set [14] can be described thus: Bioavailability in CD Sprague-Dawley rat at 2 mg/kg, sc by LC-MS/MS analysis. It counts as ADME, organism-based. To be noted: in vivo. The method, boiled down: (§3)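 Single rat dosed subcutaneously at 2 mg/kg in DMSO–PEG 200–water (5:45:50). Bioavailability estimated against intravenous data.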
Data set [15] is described as follows: Drug metabolism in human hepatocytes assessed as M26 formation by mass spectrometric analysis. The format is ADME, cell-based, Hepatocyte.
Data set [16] in a line: Oral bioavailability in CD Sprague-Dawley rat at 10 mg/kg by LC-MS/MS analysis. As to conditions: in vivo. The format is ADME, organism-based. The method, boiled down: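 Three rats dosed orally at 10 mg/kg in 0.5% hydroxypropylmethyl cellulose. Bioavailability is a lower-bound estimate because the terminal phase was poorly defined.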
Data set [17] is described as follows: Volume of distribution at steady state in CD Sprague-Dawley rat at 1 mg/kg, iv or 3 mg/kg, po by LC-MS/MS analysis. It counts as ADME, organism-based. To be noted: in vivo, read-out: Vdss. The procedure, abridged: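 CD rats (n=4) received a 1 mg/kg intravenous dose of the dihydrochloride salt as a solution in H2O–PEG200–DMSO (50:45:5). Steady-state volume of distribution was taken from the intravenous blood profile and reported as the mean.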

Data set [18] can be described thus: Oral bioavailability in Beagle dog at 1 to 2 mg/kg administered via gavage by LC-MS/MS analysis. It counts as ADME, organism-based, Canis lupus familiaris. As to conditions: in vivo. The method, boiled down:
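Beagle dogs given oral doses of 1 mg/kg (n=2) or 2 mg/kg (n=2) in H2O–PEG200–DMSO (50:45:5). Bioavailability is the mean of the four animals, referenced to a 1 mg/kg intravenous dose.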

A short description of data set [19]: in vivo. To be noted: CD Sprague-Dawley, rat, brain and blood, po, 300 mg/kg.
Data set [20] concerns Rattus norvegicus. The experiment in a line: Blood clearance in CD Sprague-Dawley rat at 1 mg/kg, iv or 3 mg/kg, po by LC-MS/MS analysis relative to liver blood flow. As to conditions: in vivo. The format is ADME, organism-based. The method, boiled down:
as §2

Data set [21] is described as follows: Drug uptake in arterial blood of ovalbumin-sensitized guinea pig model of histamine-induced allergic rhinitis at 1 mg/ml administered intranasally pretreated for 24 hrs followed by histamine challenge after 30 mins post atropine monohydrate hemisulfate addition. It counts as ADME, tissue-based, Cavia porcellus. As to conditions: in vivo, inhaled_or_intranasal, 0.5 h. The method, boiled down: (§4)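 Arterial blood taken from guinea pigs immediately after nasal congestion was assessed, 4 or 25 h after an intranasal dose of 1 mg/mL solution (25 µL/nostril).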

The nature of data set [22]: Drug metabolism in human hepatocytes assessed as M19 formation by mass spectrometric analysis. The format is ADME, cell-based, Hepatocyte.
Data set [23] is described as follows: Drug level in blood of ovalbumin-sensitized guinea pig model of histamine-induced allergic rhinitis. It counts as ADME, tissue-based, Cavia porcellus. As to conditions: read-out: Drug uptake. The method, boiled down: as §4
Data set [24] in a line: Permeability in MDCK cells. It counts as ADME, cell-based, Canis lupus familiaris. To be noted: dog, read-out: permeability. The procedure, abridged: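 Permeability measured across MDCK cell monolayers, reported in nm/s; n=3.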
Data set [25] in a line: Elimination half life in Beagle dog at 0.5 mg/kg, iv administered via bolus dose or 1 mg/kg, po administered via gavage by LC-MS/MS analysis. It counts as ADME, organism-based, Canis lupus familiaris. To be noted: in vivo, read-out: beta t1/2 (converted).
Data set [26] can be described thus: Drug absorption in CD Sprague-Dawley rat hepatic portal vein at 3 mg/kg, po. The format is ADME, organism-based. To be noted: read-out: Drug absorption. The method, boiled down: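 Rats given 3 mg/kg orally; the fraction of dose absorbed into the hepatic portal vein was calculated.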
Data set [27] relates to Liver. Description: Drug metabolism in rat liver microsomes. It counts as ADME, microsome. The procedure, abridged:
as §1

Data set [28] is described as follows: Volume of distribution at steady state in Beagle dog at 0.5 mg/kg, iv administered via bolus dose or 1 mg/kg, po administered via gavage by LC-MS/MS analysis. The format is ADME, organism-based, Canis lupus familiaris. As to conditions: in vivo, read-out: Vdss.
Data set [29] in a line: Drug uptake in arterial blood of ovalbumin-sensitized guinea pig model of histamine-induced allergic rhinitis at 1 mg/ml administered intranasally pretreated for 4 hrs followed by histamine challenge after 30 mins post atropine monohydrate hemisulfate addition. The format is ADME, tissue-based, Cavia porcellus. To be noted: in vivo, inhaled_or_intranasal, 0.5 h. The procedure, abridged: as §4

Data set [30] is described as follows: Bioavailability in sc dosed CD Sprague-Dawley rat by LC-MS/MS analysis. The format is ADME, organism-based. To be noted: in vivo. The method, boiled down: as §3
Data set [31] concerns Liver. Description: Drug metabolism in human liver microsomes. It counts as ADME, microsome. The method, boiled down:
as §1

Data set [32] can be described thus: Drug metabolism in human hepatocytes assessed as M24 formation by mass spectrometric analysis. It counts as ADME, cell-based, Hepatocyte.
Data set [33] in a line: Elimination half life in CD Sprague-Dawley rat at 1 mg/kg, iv by LC-MS/MS analysis. It counts as ADME, organism-based. As to conditions: in vivo, read-out: beta t1/2 (converted). The method, boiled down:
as §2

The test system of data set [34] is Canis familiaris. Description: Blood clearance in Beagle dog at 0.5 mg/kg, iv administered via bolus dose or 1 mg/kg, po administered via gavage by LC-MS/MS analysis relative to liver blood flow. It counts as ADME, organism-based, Canis lupus familiaris. As to conditions: in vivo.

Regarding `CCCCc1cc(OC2CCN(CCCNS(=O)(=O)CC)CC2)c2ncccc2c1`, in data set [1], the pKa is 8.5.

Regarding `CCCCc1cc(OC2CCN(CCCS(=O)(=O)C(C)(C)C)CC2)c2ncccc2c1`, the pKa in [1] was 8. Further, the concentration ratio (Kp) at 5 min in data set [2] was found to be 0.77. Also, the concentration at 5 min in data set [3] amounted to 133 ng/g.

In turn, `CCCCc1cc(OC2CCN(CCS(=O)(=O)CC)CC2)c2ncccc2c1` had a pKa in data set [1] of 6.5.

Consider `CCCCc1cc(OC2CCN(CCCCNS(=O)(=O)CC)CC2)c2ncccc2c1.Cl.Cl`, for which the dose excreted in [4] was < 1%; in data set [6], < 0.1%. The values for the clearance in data set [5] and in data set [11] were 20 mL/min/kg and 38 mL/min/kg, respectively. The Drug metabolism result in data set [7] is “Metabolite_Detected”; in data set [9], 3.6 mL/min/g; in data set [10], 3.7 mL/min/g; in [13], “Metabolite_Detected”; in [15], “Metabolite_Detected”; in data set [22], “Metabolite_Detected”. Also, the figures for the Drug metabolism in data set [27], in data set [31] and in data set [32] were 2.9 mL/min/g, 1.4 mL/min/g and “Metabolite_Detected”, respectively. Also, the concentration at 0.5 h in data set [8] was determined as 14500 ng/g. In addition, the exposure AUC(0-t) in data set [12] came to 62 ng·h/mL. In addition, the bioavailability in [14] is 45%; in [16], 4 to 9%; in data set [18] it was 5%; in data set [30], 45%. Moreover, the Vd in data set [17] was 4.2 L/kg; in data set [28], 4.5 L/kg. The Kp at 0.5 h in data set [19] worked out at 11. The CL is reported as 45% in data set [20] and 65% in data set [34]. Moreover, the Drug uptake result in [21] and in data set [29] was “Active” throughout. Further, in [23], the concentration worked out at 7 nM. In [24], the Papp amounted to 5.2 ×10⁻⁶ cm/s. Moreover, the half-life was 3.8 h in data set [25] and 1.8 h in data set [33]. Besides, the Fa in [26] was in the range of 13 to 16%. The Kp at 5 min in [2] is 0.1. The concentration at 5 min in data set [3] was 26 ng/g.

For the molecule `CCCCc1cc(OC2CCN(CCCS(=O)(=O)CC)CC2)c2ncccc2c1.Cl.Cl`, the AUC(0-t) in data set [12] is 568 ng·h/mL. This molecule also registered a pKa in data set [1] of 7.9. Further, the Kp at 5 min in data set [2] was 0.09. Moreover, the concentration at 5 min in [3] stood at 62 ng/g.
